The source made the active and inactive calls. The rule behind the calls is not given here.
Tested on: Bone marrow cell
Test: Induction of cell differentiation in mouse bone marrow cells transformed with MLL-AF9 assessed as change in morphology at 3 uM incubated for 6 days by Wright-Giemsa staining based inverted microscopy
Type: functional
Details: time 6.0 day
Outline: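 Cells taken on day 6 of the proliferation culture (MLL-AF9 murine line, IMDM + 15% FBS + IL-3, re-dosed at each split, 0.3% DMSO). Cytospun onto slides, Wright-Giemsa stained, and imaged under bright field on an inverted microscope to assess morphology.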

SMILES: CC(C)N(CCCNC(=O)Nc1ccc(C(C)(C)C)cc1)C[C@H]1O[C@@H](n2ccc3c(N)ncnc32)[C@H](O)[C@@H]1O
- Activity: Active
